Data reported in ChEMBL document CHEMBL1126822, “7 alpha-Methyl- and 11 beta-ethoxy-substitution of [125I]-16 alpha-iodoestradiol: effect on estrogen receptor-mediated target tissue uptake” (J Med Chem, 1993).

Experiments:
Details in all cases: in vivo
Rattus norvegicus [1] = experiment: Tissue uptake (thyroid) of [125I]- after administration of [125I]-labeled compound to immature female rats (n=3) in the absence of 60 microg coinjected estradiol after 24 hours; assay type: ADME, organism-based, Thyroid gland
Outline: (§1)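 Immature female Fischer rats, 24 days old, 55-60 g, unanesthetized in retention cages, got HPLC-purified n.c.a. 125I-labeled steroid (3 μCi, 111 kBq) by lateral tail vein. Dose was given in 200 μL saline with 9% ethanol and 1% Tween-80. Deep ether anesthesia, axillary artery cut; tissues KCl-washed, blotted, weighed, gamma-counted as % ID/g; variation as small-sample-corrected %CV.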

Rattus norvegicus [2] = experiment: Tissue uptake (spleen) of [125I]- after administration of [125I]-labeled compound to immature female rats (n=3) in the absence of 60 microg coinjected estradiol after 24 hours; assay type: ADME, organism-based; outline: as §1
Rattus norvegicus [3] = experiment: Tissue uptake (muscle) of [125I]- after administration of [125I]-labeled compound to immature female rats (n=3) in the presence of 60 microg coinjected estradiol after 1 hour; assay type: ADME, organism-based
Outline: (§2)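 Immature female Fischer rats, 24 days old, 55-60 g, unanesthetized in retention cages, given HPLC-purified 125I-labeled steroid (3 μCi, 111 kBq) via lateral tail vein in 200 μL of 9% ethanol-saline with 1% Tween-80. The blocking group was coinjected with 60 μg unlabeled estradiol and sampled at 1 h. Animals were killed under ether at 0.5-24 h. Tissues were KCl-washed, blotted, weighed and gamma-counted. Results are % ID/g, with variation as small-sample-corrected %CV.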

Rattus norvegicus [4] = experiment: Tissue uptake (fat) of [125I]- after administration of [125I]-labeled compound to immature female rats (n=5) in the absence of 60 microg coinjected estradiol after 1 hour; assay type: ADME, organism-based; outline: as §2
Rattus norvegicus [5] = experiment: Tissue uptake (blood) of [125I]- after administration of [125I]-labeled compound to immature female rats (n=3) in the presence of 60 microg coinjected estradiol after 1 hour; assay type: ADME, organism-based; outline: as §2
Rattus norvegicus [6] = experiment: Tissue uptake (lungs) of [125I]- after administration of [125I]-labeled compound to immature female rats (n=4) in the absence of 60 microg coinjected estradiol after 2 hours; assay type: ADME, organism-based; outline: as §2
Rattus norvegicus [7] = experiment: Tissue uptake (kidneys) of [125I]- after administration of [125I]-labeled compound to immature female rats (n=5) in the absence of 60 microg coinjected estradiol after 1 hour; assay type: ADME, organism-based, Kidney; outline: as §2
Rattus norvegicus [8] = experiment: Tissue uptake (liver) of [125I]- after administration of [125I]-labeled compound to immature female rats (n=3) in the presence of 60 microg coinjected estradiol after 1 hour; assay type: ADME, organism-based; outline: as §2
Rattus norvegicus [9] = experiment: Tissue uptake (spleen) of [125I]- after administration of [125I]-labeled compound to immature female rats (n=4) in the absence of 60 microg coinjected estradiol after 5 hours; assay type: ADME, organism-based; outline: as §1
Rattus norvegicus [10] = experiment: Tissue uptake (spleen) of [125I]- after administration of [125I]-labeled compound to immature female rats (n=3) in the absence of 60 microg coinjected estradiol after 0.5 hours; assay type: ADME, organism-based; outline: as §1
Rattus norvegicus [11] = experiment: Tissue uptake (uterus) of [125I]- after administration of [125I]-labeled compound to immature female rats (n=5) in the absence of 60 microg coinjected estradiol after 1 hour; assay type: ADME, organism-based; outline: as §1
Rattus norvegicus [12] = experiment: Tissue uptake (lungs) of [125I]- after administration of [125I]-labeled compound to immature female rats (n=5) in the absence of 60 microg coinjected estradiol after 1 hour; assay type: ADME, organism-based; outline: as §2
Rattus norvegicus [13] = experiment: Tissue uptake (fat) of [125I]- after administration of [125I]-labeled compound to immature female rats (n=4) in the absence of 60 microg coinjected estradiol after 2 hours; assay type: ADME, organism-based; outline: as §2
Rattus norvegicus [14] = experiment: Tissue uptake (thyroid) of [125I]- after administration of [125I]-labeled compound to immature female rats (n=5) in the absence of 60 microg coinjected estradiol after 1 hour; assay type: ADME, organism-based, Thyroid gland; outline: as §1
Rattus norvegicus [15] = experiment: Tissue uptake (blood) of [125I]- after administration of [125I]-labeled compound to immature female rats (n=4) in the absence of 60 microg coinjected estradiol after 2 hours; assay type: ADME, organism-based; outline: as §2
Rattus norvegicus [16] = experiment: Tissue uptake (liver) of [125I]- after administration of [125I]-labeled compound to immature female rats (n=4) in the absence of 60 microg coinjected estradiol after 2 hours; assay type: ADME, organism-based; outline: as §2
Rattus norvegicus [17] = experiment: Tissue uptake (fat) of [125I]- after administration of [125I]-labeled compound to immature female rats (n=4) in the absence of 60 microg coinjected estradiol after 5 hours; assay type: ADME, organism-based; outline: as §2
Rattus norvegicus [18] = experiment: Tissue uptake (muscle) of [125I]- after administration of [125I]-labeled compound to immature female rats (n=3) in the absence of 60 microg coinjected estradiol after 24 hours; assay type: ADME, organism-based; outline: as §2
Rattus norvegicus [19] = experiment: Tissue uptake (thyroid) of [125I]- after administration of [125I]-labeled compound to immature female rats (n=3) in the presence of 60 microg coinjected estradiol after 1 hour; assay type: ADME, organism-based, Thyroid gland; outline: as §1
Rattus norvegicus [20] = experiment: Tissue uptake (muscle) of [125I]- after administration of [125I]-labeled compound to immature female rats (n=4) in the absence of 60 microg coinjected estradiol after 2 hours; assay type: ADME, organism-based; outline: as §2
Rattus norvegicus [21] = experiment: Tissue uptake (liver) of [125I]- after administration of [125I]-labeled compound to immature female rats (n=5) in the absence of 60 microg coinjected estradiol after 1 hour; assay type: ADME, organism-based; outline: as §2
Rattus norvegicus [22] = experiment: Tissue uptake (muscle) of [125I]- after administration of [125I]-labeled compound to immature female rats (n=3) in the absence of 60 microg coinjected estradiol after 0.5 hours; assay type: ADME, organism-based; outline: as §2
Rattus norvegicus [23] = experiment: Tissue uptake (spleen) of [125I]- after administration of [125I]-labeled compound to immature female rats (n=4) in the absence of 60 microg coinjected estradiol after 2 hours; assay type: ADME, organism-based; outline: as §1
Rattus norvegicus [24] = experiment: Tissue uptake (muscle) of [125I]- after administration of [125I]-labeled compound to immature female rats (n=4) in the absence of 60 microg coinjected estradiol after 5 hours; assay type: ADME, organism-based; outline: as §2
Rattus norvegicus [25] = experiment: Tissue uptake (fat) of [125I]- after administration of [125I]-labeled compound to immature female rats (n=3) in the absence of 60 microg coinjected estradiol after 0.5 hours; assay type: ADME, organism-based; outline: as §2
Rattus norvegicus [26] = experiment: Tissue uptake (muscle) of [125I]- after administration of [125I]-labeled compound to immature female rats (n=5) in the absence of 60 microg coinjected estradiol after 1 hour; assay type: ADME, organism-based; outline: as §2
Rattus norvegicus [27] = experiment: Tissue uptake (spleen) of [125I]- after administration of [125I]-labeled compound to immature female rats (n=3) in the presence of 60 microg coinjected estradiol after 1 hour; assay type: ADME, organism-based; outline: as §1
Rattus norvegicus [28] = experiment: Tissue uptake (thyroid) of [125I]- after administration of [125I]-labeled compound to immature female rats (n=4) in the absence of 60 microg coinjected estradiol after 5 hours; assay type: ADME, organism-based, Thyroid gland; outline: as §1
Rattus norvegicus [29] = experiment: Tissue uptake (liver) of [125I]- after administration of [125I]-labeled compound to immature female rats (n=4) in the absence of 60 microg coinjected estradiol after 5 hours; assay type: ADME, organism-based; outline: as §2
Rattus norvegicus [30] = experiment: Tissue uptake (kidneys) of [125I]- after administration of [125I]-labeled compound to immature female rats (n=4) in the absence of 60 microg coinjected estradiol after 2 hours; assay type: ADME, organism-based, Kidney; outline: as §2
Rattus norvegicus [31] = experiment: Tissue uptake (blood) of [125I]- after administration of [125I]-labeled compound to immature female rats (n=3) in the absence of 60 microg coinjected estradiol after 0.5 hours; assay type: ADME, organism-based; outline: as §2

| SMILES | ID/g (Rattus norvegicus [1]) | ID/g (Rattus norvegicus [2]) | ID/g (Rattus norvegicus [3]) | ID/g (Rattus norvegicus [4]) | ID/g (Rattus norvegicus [5]) | ID/g (Rattus norvegicus [6]) | ID/g (Rattus norvegicus [7]) | ID/g (Rattus norvegicus [8]) | ID/g (Rattus norvegicus [9]) | ID/g (Rattus norvegicus [10]) | ID/g (Rattus norvegicus [11]) | ID/g (Rattus norvegicus [12]) | ID/g (Rattus norvegicus [13]) | ID/g (Rattus norvegicus [14]) | ID/g (Rattus norvegicus [15]) | ID/g (Rattus norvegicus [16]) | ID/g (Rattus norvegicus [17]) | ID/g (Rattus norvegicus [18]) | ID/g (Rattus norvegicus [19]) | ID/g (Rattus norvegicus [20]) | also measured |
| --- | --- | --- | --- | --- | --- | --- | --- | --- | --- | --- | --- | --- | --- | --- | --- | --- | --- | --- | --- | --- | --- |
| CCO[C@H]1C[C@]2(C)[C@@H](O)[C@H](I)C[C@H]2[C@@H]2CCc3cc(O)ccc3[C@H]21 | 773.37% | 0.7% | 0.72% | 1.51% | 1.09% | 1.01% | 1.83% | 4.5% | 1.28% | 1.44% | 11.67% | 1.3% | 0.94% | 110.96% | 0.89% | 3.24% | 0.52% | 0.13% | 156.51% | 0.52% | ID/g (Rattus norvegicus [21]): 3.48%; ID/g (Rattus norvegicus [22]): 1.05%; ID/g (Rattus norvegicus [23]): 1.76%; ID/g (Rattus norvegicus [24]): 0.35%; ID/g (Rattus norvegicus [25]): 2.47%; ID/g (Rattus norvegicus [26]): 0.69%; ID/g (Rattus norvegicus [27]): 1.6%; ID/g (Rattus norvegicus [28]): 703.1%; ID/g (Rattus norvegicus [29]): 2.31%; ID/g (Rattus norvegicus [30]): 1.78%; ID/g (Rattus norvegicus [31]): 1.29% |
| C[C@@H]1Cc2cc(O)ccc2[C@H]2CC[C@]3(C)[C@@H](O)[C@H](I)C[C@H]3[C@H]12 | 334.84% | 0.08% | 0.27% | 1.79% | 0.33% | 0.32% | 0.83% | 1.09% | 0.22% | 0.57% | 5.25% | 0.54% | 1.12% | 45.15% | 0.32% | 1.09% | 0.38% | 0.01% | 43.5% | 0.15% | ID/g (Rattus norvegicus [21]): 1.26%; ID/g (Rattus norvegicus [22]): 0.54%; ID/g (Rattus norvegicus [23]): 0.33%; ID/g (Rattus norvegicus [24]): 0.06%; ID/g (Rattus norvegicus [25]): 2.2%; ID/g (Rattus norvegicus [26]): 0.32%; ID/g (Rattus norvegicus [27]): 0.43%; ID/g (Rattus norvegicus [28]): 320.54%; ID/g (Rattus norvegicus [29]): 0.72%; ID/g (Rattus norvegicus [30]): 0.5%; ID/g (Rattus norvegicus [31]): 0.45% |
